Compound activity from PubChem BioAssay.
NPY-Y1 PAM-ag = NPY-Y1 receptor potentiators or agonists, primary screen, cell-based. Neuropeptide Y receptor type 1 (Homo sapiens), P25929. NPY-Y1 expressing cells, potentiator/agonist activation. activation, % at 3.6 µM. hit rate 0.37% among 220,000. AID 1304, 2008; in the data active = activation above about 33%, passing the limit was not always enough;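 also: cells stimulated with NPY at EC10 then isoproterenol at EC100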
PGE2 EP2 inh = human EP2 receptor antagonists, primary screen, TR-FRET cAMP, C6 glioma cells. Prostaglandin E2 receptor EP2 subtype (Homo sapiens), P43116. hit rate 0.52% among 260,000. C6 glioma cells expressing human EP2; cells stimulated with saturating PGE2. inhibition, % at 25 µM;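 active = percent inhibition above 40 after rounding to a whole number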;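 also: rat C6 glioma host cells with rolipram phosphodiesterase inhibitor present; the protocol text gives 20 µM as final concentration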
Target sequence (P43116 whole entry, looked up): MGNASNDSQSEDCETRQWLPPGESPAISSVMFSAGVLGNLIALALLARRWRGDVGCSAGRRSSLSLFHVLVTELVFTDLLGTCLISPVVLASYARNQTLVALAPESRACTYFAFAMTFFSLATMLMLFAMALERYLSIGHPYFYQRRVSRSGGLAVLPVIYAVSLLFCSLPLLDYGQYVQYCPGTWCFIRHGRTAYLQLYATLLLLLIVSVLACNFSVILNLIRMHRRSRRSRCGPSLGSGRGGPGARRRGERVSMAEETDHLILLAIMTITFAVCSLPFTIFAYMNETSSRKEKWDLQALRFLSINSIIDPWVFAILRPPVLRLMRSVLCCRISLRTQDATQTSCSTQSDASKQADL
NPY-Y1 antag = NPY-Y1 receptor antagonists, primary screen, cell-based; Neuropeptide Y receptor type 1 (Homo sapiens), P25929; HEK293-CNG Y1 cells, membrane potential fluorescence; NPY at EC95, then isoproterenol; inhibition, % at 3.6 µM; hit rate 1% among 200,000; AID 1040, 2008;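 active = inhibition above the campaign mean inhibition of all tested compounds plus 3 SD, cut at about 20% in these data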
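Material: HEK293 cells co-expressing NPY Y1 receptor and cyclic-nucleotide gated channel. Timing: compound incubation 1 h at room temperature, readout 45 min post-stimulation. Signal: fluorescence, membrane potential probe.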
EP2 modulator = EP2 receptor modulators, cAMP readout, primary screen, cell-based, HTRF cAMP, PGE2 stimulation; AID 940, 2007; Prostaglandin E2 receptor EP2 subtype (Homo sapiens), P43116; hit rate 0.83% among 260,000; induction, % at 25 µM; EP2-expressing cells, cAMP HTRF FRET, PGE2 co-stimulation;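 active = compounds whose cAMP rise, as percent of the full-agonist control response, exceeds 60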;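 also: rat C6 glioma line stably carrying human EP2 under a CMV promoter; the protocol text gives 20 µM as final concentration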
NPY-Y2 PAM-ag = NPY-Y2 potentiators or agonists, primary screen, cell-based | Neuropeptide Y receptor type 2 (Homo sapiens), P49146 | cells expressing NPY-Y2, potentiator/agonist read-out | activation, % at 3.6 µM | hit rate 0.45% among 220,000 | AID 1359, 2008; in the data active = activation above about 27%;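 also: cells stimulated with NPY near EC25 plus isoproterenol at EC100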
NPY-Y2 antag = NPY-Y2 receptor antagonists, primary screen, cell-based; NPY-Y2 expressing cells, antagonist mode; hit rate 0.99% among 140,000; AID 793, 2007; inhibition, % at 2.7 µM
NPY1 antag conf = NPY-Y1 receptor antagonists, retest of hits, confirmation, HEK293-CNG cells, membrane potential fluorescence, triplicate; cAMP; NPY challenge against isoproterenol-raised cAMP; hit rate 21% among 1,200; inhibition, % at 3.6 µM; shares compounds with NPY-Y1 antag; in the data active = inhibition above about 20%
NPY-Y2 antag ct = NPY-Y2 receptor antagonists, selectivity check, confirmation, counter-screen for NPY-Y1 antagonist project, HEK293-CNG cells, membrane potential fluorescence, triplicate; hit rate 28% among 1,200; shares compounds with NPY-Y1 antag; antagonism; cells given NPY, then isoproterenol; inhibition, % at 3.6 µM; AID 1255, 2008
A number is an active result; . = inactive; / = not tested or not shown; ! = not active in a repeat. Sampled rows, rich in hits. Any-hit rate of the full collection: about 2.8%. Rule as the data show it, unless noted: active = inhibition above about 17%; inactive = the rest.

SMILES	NPY-Y1 PAM-ag	PGE2 EP2 inh	NPY-Y1 antag	EP2 modulator	NPY-Y2 PAM-ag	NPY-Y2 antag	NPY1 antag conf	NPY-Y2 antag ct
COC(=O)c1ccc(C2C(Oc3ccc(OC)cc3)C(=O)N2CCc2ccc(F)cc2)cc1 (configuration not stated)	.	.	21	.	.	.	.	.
Cc1ccc(-n2nc(C)c3c2OC(N)=C(C#N)C3c2ccncc2)cc1 (configuration not stated)	.	.	24	.	.	.	.	.
CCC(c1nnnn1C(C)(C)C)N1CCN(c2cc(Cl)ccc2C)CC1 (configuration not stated)	.	.	25	.	.	.	.	.
Cc1cc(C)c(S(C)(=O)=O)c(S(=O)(=O)c2ccc(Cl)cc2)n1	.	.	.	.	.	.	/	/
O=C(Nc1ccccc1)C1=C[C@H](c2csc3ccccc23)C[C@H](OCc2ccc(CO)cc2)O1	.	.	26	.	.	/	.	.
CC(C)NCC(O)COCCOc1ccc(Br)cc1 (configuration not stated)	.	.	.	.	.	.	/	/
COc1cc2c(cc1OC)C(c1ccncc1)N(CC1=CCCOC1)CC2 (configuration not stated)	/	.	/	.	/	/	/	/
COc1ccc(F)cc1C(=O)C1CCCN(Cc2cccn2-c2ccccn2)C1 (configuration not stated)	.	.	35	.	.	/	23	20
CC(C)=CCc1c2c(c3occ(-c4ccc(O)cc4)c(=O)c3c1O)C=CC(C)(C)O2	.	.	.	.	.	/	/	/
COC(=O)[C@@]1(Cc2ccc(F)cc2)[C@H]2c3cc(C(=O)N(C)C)n(Cc4ccc(OC(F)(F)F)cc4)c3C[C@H]2CN1C(=O)c1ccccc1	.	/	35	.	.	.	.	.
COC(=O)c1ccc(NC(=O)CN2C(=O)C3C4C=CC(C4)C3C2=O)cc1 (configuration not stated)	.	.	23	.	.	.	.	.
COC(=O)c1cc(C(=O)N2CCOCC2)cc([N+](=O)[O-])c1	.	.	.	.	.	/	/	/
CCOC(=O)C1CCN(C(=O)CCS(=O)(=O)c2ccc3c(c2)CC(C)N3C(=O)CC)CC1 (configuration not stated)	.	.	37	.	.	/	.	.
CCCN(Cc1ccccc1)C(=S)Nc1ccc(C(C)=O)cc1	.	.	.	.	.	/	/	/
CN1CCN(CC(O)COc2cccc3ccccc23)CC1 (configuration not stated)	/	.	/	.	/	/	/	/
CN1CCN(CCCNN)CC1	/	.	/	.	/	/	/	/
CC1CCN(C(=O)Cn2c(SCC(=O)NC3CC3)nc3ccccc32)CC1	/	.	/	.	/	/	/	/
CCOc1ccc(S(=O)(=O)Nc2cc(OC)ccc2OC)cc1	.	.	27	.	.	.	.	.
CCC(=O)N1CCN(c2ccccc2NC(=O)COc2cccc(C)c2)CC1	.	.	20	.	.	.	.	.
CCC1CCCCN1S(=O)(=O)c1ccc(C(=O)Nc2nnc(-c3ccccc3Cl)o2)cc1 (configuration not stated)	.	.	.	.	.	.	/	/
Cc1ccc2cc(CN(CCO)C(=S)Nc3ccc(F)cc3)c(=O)[nH]c2c1C	/	.	/	.	/	/	/	/
O=C(NC(=S)NCc1ccc(F)cc1)c1ccccc1	.	.	23	.	.	.	.	.
O=C(COC(=O)CCSc1ccc(Cl)cc1)NCc1ccccc1	.	.	22	.	.	.	.	.
COc1ccc2cc(C#N)c(SCC(=O)Nc3ccc(C)cc3C)nc2c1	/	.	/	.	/	/	/	/
O=C(CN1C(=O)C2CC=CCC2C1=O)Nc1nnc(SCc2ccc(Cl)cc2)s1 (configuration not stated)	.	.	24	.	.	.	.	.
SMILES	NPY-Y1 PAM-ag	PGE2 EP2 inh	NPY-Y1 antag	EP2 modulator	NPY-Y2 PAM-ag	NPY-Y2 antag	NPY1 antag conf	NPY-Y2 antag ct
N#CCSc1ncnc2sc3c(c12)CCC3	.	.	.	.	.	.	/	/
Cc1ccc(Oc2nc(-c3ccccc3)ncc2S(=O)(=O)c2ccc(C)cc2)cc1	.	.	.	.	.	.	/	/
S=C(NNc1nc(Nc2ccccc2)nc(N2CCCCC2)n1)NC1CCCCC1	.	.	.	.	.	/	/	/
Cn1c(-c2ccc3c(c2)OCO3)cnc1NCc1cccc(Cl)c1	.	.	34	.	.	.	.	.
O=C(c1ccco1)N1CCN(C(c2ccc(Cl)cc2)c2nnnn2Cc2ccccc2)CC1 (configuration not stated)	.	.	21	.	.	.	.	.
CC(C)(C)CC(C)(C)NCC(O)COc1ccc2c(c1)CCC2 (configuration not stated)	.	.	.	/	.	.	/	/
COc1cccc(CNC23CC4CC(CC(C4)C2)C3)c1OCc1ccccc1	.	.	165	.	.	/	114	84
COc1ccccc1C1(NC(=O)c2nsc(Cl)c2Cl)CCCC1	/	/	/	.	/	/	/	/
NC(=O)COC(=O)CSc1cccc2cccc(Cl)c12	.	.	27	.	.	/	.	.
COc1ccc(-c2c[n+](CC(=O)OC3CC(C)CCC3C(C)C)c3n2CCC3)cc1 (configuration not stated)	.	.	75	.	.	/	61	35
COCC(=O)Nc1ccccc1C#N	.	/	21	.	.	.	.	.
O=C(COc1ccccc1-c1ccccc1)c1ccccc1	.	.	.	.	.	.	/	/
COc1ccc(CC2(CO)CCN(CC3=CC[C@H]4C[C@@H]3C4(C)C)CC2)cc1	.	.	22	.	.	/	.	.
C=COCCn1c(-c2nonc2N)nc2ccccc21	.	.	.	.	.	.	/	/
COc1cc(C2Nc3ccc(C)cc3-c3cc(C)nn32)cc(OC)c1OC (configuration not stated)	/	.	/	.	/	/	/	/
COc1ccc(N2CC(C(=O)N/N=C/c3c[nH]c4ccccc34)CC2=O)cc1 (configuration not stated)	.	.	.	.	.	/	/	/
COc1ccccc1N(CC(=O)NC1CCCC1)C(=O)c1oc(C(C)(C)C)cc1C	.	.	28	.	.	/	22	.
COc1ccc(-c2csc(N(CCc3ccccc3)C(=O)COc3ccccc3)n2)cc1	.	/	32	.	.	.	.	.
O=C(CN1CCCC(c2ncncc2-c2ccncc2)C1)NCc1ccc2c(c1)OCO2 (configuration not stated)	/	/	/	.	/	/	/	/
N[C@@H](Cc1cc(I)c(Oc2ccc(O)c(I)c2)c(I)c1)C(=O)O	.	.	59!	.	.	.	.	.
